{"source": "ChEMBL document CHEMBL2034866", "about": "“Design, synthesis and biological evaluation of a novel series of 1,3,4-oxadiazole bearing N-methyl-4-(trifluoromethyl)phenyl pyrazole moiety as cytotoxic agents” (Eur J Med Chem, 2012)", "data": [{"tested_on": "MCF7", "assay": "Cytotoxicity against human MCF7 cells after 72 hrs by MTT assay", "assay_type": "functional, cell-based", "conditions": "MCF7, 72 h", "summary_of_the_method": "(§1)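 Time-course MTT: MCF-7 cells were seeded at 5 × 10³ cells/well and exposed to compounds at 1–50. % cytotoxicity and IC50 were determined at 24, 48 and 72 h using MTT read-out at 540 nm. Each experiment was performed independently three times and reported as mean ± SD.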", "units": {"IC50": "µM"}, "values": [{"smiles": "Cn1nc(-c2nnc(SCCOc3ccccc3F)o2)cc1-c1ccc(C(F)(F)F)cc1", "IC50": 14.2}, {"smiles": "Cn1nc(-c2nnc(SCc3c(F)cccc3F)o2)cc1-c1ccc(C(F)(F)F)cc1", "IC50": 16.2}, {"smiles": "Cn1nc(-c2nnc(SCc3ccc(C(F)(F)F)cc3)o2)cc1-c1ccc(C(F)(F)F)cc1", "IC50": 5.25}, {"smiles": "Cn1nc(-c2nnc(SCc3ccc(Cl)cc3F)o2)cc1-c1ccc(C(F)(F)F)cc1", "IC50": 9.8}, {"smiles": "Cn1nc(-c2nnc(SCCc3ccc(F)cc3)o2)cc1-c1ccc(C(F)(F)F)cc1", "IC50": 18.1}]}, {"tested_on": "MCF7", "assay": "Cytotoxicity against human MCF7 cells after 48 hrs by MTT assay", "assay_type": "functional, cell-based", "conditions": "MCF7, 48 h", "summary_of_the_method": "as §1", "units": {"IC50": "µM"}, "values": [{"smiles": "Cn1nc(-c2nnc(SCCOc3ccccc3F)o2)cc1-c1ccc(C(F)(F)F)cc1", "IC50": 19.2}, {"smiles": "Cn1nc(-c2nnc(SCc3c(F)cccc3F)o2)cc1-c1ccc(C(F)(F)F)cc1", "IC50": 20.5}, {"smiles": "Cn1nc(-c2nnc(SCc3ccc(C(F)(F)F)cc3)o2)cc1-c1ccc(C(F)(F)F)cc1", "IC50": 8.86}, {"smiles": "Cn1nc(-c2nnc(SCc3ccc(Cl)cc3F)o2)cc1-c1ccc(C(F)(F)F)cc1", "IC50": 12.2}, {"smiles": "Cn1nc(-c2nnc(SCCc3ccc(F)cc3)o2)cc1-c1ccc(C(F)(F)F)cc1", "IC50": 21.1}]}, {"tested_on": "MCF7", "assay": "Ratio of IC50 for human MCF7 cells after 24 hrs to IC50 for human MCF7 cells after 72 hrs by MTT assay", "assay_type": "functional", "conditions": "not given", "summary_of_the_method": "(§2)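 MCF-7 cells at 5 × 10³ cells/well were treated with compounds at 1–50, and MTT IC50 values were determined at 24, 48 and 72 h (three independent experiments, mean ± SD). The fold reduction is the 24 h IC50 divided by the 48 h or 72 h IC50.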", "values": [{"smiles": "Cn1nc(-c2nnc(SCc3ccc(C(F)(F)F)cc3)o2)cc1-c1ccc(C(F)(F)F)cc1", "Ratio IC50": 2.96}]}, {"tested_on": "not listed separately", "assay": "Cytotoxicity against mouse EAC cells after 24 hrs by MTT assay", "assay_type": "functional, cell-based", "conditions": "Ehrlich", "summary_of_the_method": "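Mouse Ehrlich ascites tumour cells were given at least one in vitro passage before use, then plated at 10⁴ cells/well with 24 h attachment. Compounds in 0.1% DMSO/medium were tested at 1–100 for 24 h against vehicle controls. MTT (1 mg/mL) was applied for 4 h at 37 °C, formazan dissolved in DMSO and A540 read. Done in triplicate; % cytotoxicity was taken relative to control and blank absorbances.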", "units": {"IC50": "µM"}, "values": [{"smiles": "Cn1nc(-c2ccc(C(F)(F)F)cc2)cc1-c1nnc(SCc2cccc([N+](=O)[O-])c2)o1", "IC50": "> 100"}, {"smiles": "Cn1nc(-c2ccc(C(F)(F)F)cc2)cc1-c1nnc(S)o1", "IC50": 75.3}, {"smiles": "Cn1nc(-c2ccc(C(F)(F)F)cc2)cc1-c1nnc(SCCc2ccc(F)cc2)o1", "IC50": 39.5}, {"smiles": "Cn1nc(-c2nnc(SCc3cccc([N+](=O)[O-])c3)o2)cc1-c1ccc(C(F)(F)F)cc1", "IC50": "> 100"}, {"smiles": "Cn1nc(-c2ccc(C(F)(F)F)cc2)cc1-c1nnc(SCc2c(F)cccc2F)o1", "IC50": 38.5}, {"smiles": "Cn1nc(-c2ccc(C(F)(F)F)cc2)cc1-c1nnc(SCc2ccc(C(F)(F)F)cc2)o1", "IC50": 27.2}, {"smiles": "Cn1nc(-c2nnc(S)o2)cc1-c1ccc(C(F)(F)F)cc1", "IC50": 68.2}, {"smiles": "Cn1nc(-c2nnc(SCCOc3ccccc3F)o2)cc1-c1ccc(C(F)(F)F)cc1", "IC50": 25.2}, {"smiles": "Cn1nc(-c2ccc(C(F)(F)F)cc2)cc1-c1nnc(SCc2cccc(Cl)c2Cl)o1", "IC50": 56.5}, {"smiles": "Cn1nc(-c2nnc(SCc3cccc(Cl)c3Cl)o2)cc1-c1ccc(C(F)(F)F)cc1", "IC50": 36.8}, {"smiles": "Cn1nc(-c2nnc(SCc3c(F)cccc3F)o2)cc1-c1ccc(C(F)(F)F)cc1", "IC50": 28.2}, {"smiles": "Cn1nc(-c2nnc(SCc3ccc(Cl)c(Cl)c3)o2)cc1-c1ccc(C(F)(F)F)cc1", "IC50": 46.2}, {"smiles": "Cn1nc(-c2ccc(C(F)(F)F)cc2)cc1-c1nnc(SCCOc2ccccc2F)o1", "IC50": 35.1}, {"smiles": "Cn1nc(-c2nnc(SCc3ccc(C(F)(F)F)cc3)o2)cc1-c1ccc(C(F)(F)F)cc1", "IC50": 20.5}, {"smiles": "Cn1nc(-c2nnc(SCc3ccc(Cl)cc3F)o2)cc1-c1ccc(C(F)(F)F)cc1", "IC50": 26.2}, {"smiles": "Cn1nc(-c2nnc(SCCc3ccc(F)cc3)o2)cc1-c1ccc(C(F)(F)F)cc1", "IC50": 29.2}]}, {"tested_on": "MCF7", "assay": "(§3) Cytotoxicity against human MCF7 cells after 24 hrs by MTT assay", "assay_type": "functional, cell-based", "conditions": "not given", "summary_of_the_method": "(§4)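 Exponentially growing cells were seeded at 10⁴ cells/well and allowed to attach for 24 h. Compounds were dissolved in 0.1% DMSO, diluted in medium and added across 1–100 for 24 h; controls received medium with 0.1% DMSO. MTT (1 mg/mL) was added for 4 h at 37 °C, formazan was solubilised in DMSO and A540 read. Assays were run in triplicate, with % cytotoxicity calculated from control-, blank- and test-well absorbances.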", "values": [{"smiles": "Cn1nc(-c2nnc(SCCOc3ccccc3F)o2)cc1-c1ccc(C(F)(F)F)cc1", "Activity": "Dose-dependent effect"}, {"smiles": "Cn1nc(-c2nnc(SCc3c(F)cccc3F)o2)cc1-c1ccc(C(F)(F)F)cc1", "Activity": "Dose-dependent effect"}, {"smiles": "Cn1nc(-c2nnc(SCc3ccc(C(F)(F)F)cc3)o2)cc1-c1ccc(C(F)(F)F)cc1", "Activity": "Dose-dependent effect"}, {"smiles": "Cn1nc(-c2nnc(SCc3ccc(Cl)cc3F)o2)cc1-c1ccc(C(F)(F)F)cc1", "Activity": "Dose-dependent effect"}, {"smiles": "Cn1nc(-c2nnc(SCCc3ccc(F)cc3)o2)cc1-c1ccc(C(F)(F)F)cc1", "Activity": "Dose-dependent effect"}]}, {"tested_on": "MCF7", "assay": "as §3", "assay_type": "functional, cell-based", "conditions": "MCF7, 24 h", "summary_of_the_method": "as §4", "units": {"IC50": "µM"}, "values": [{"smiles": "Cn1nc(-c2ccc(C(F)(F)F)cc2)cc1-c1nnc(SCc2cccc([N+](=O)[O-])c2)o1", "IC50": "> 100"}, {"smiles": "Cn1nc(-c2ccc(C(F)(F)F)cc2)cc1-c1nnc(S)o1", "IC50": "> 100"}, {"smiles": "Cn1nc(-c2ccc(C(F)(F)F)cc2)cc1-c1nnc(SCCc2ccc(F)cc2)o1", "IC50": 45.4}, {"smiles": "Cn1nc(-c2nnc(SCc3cccc([N+](=O)[O-])c3)o2)cc1-c1ccc(C(F)(F)F)cc1", "IC50": "> 100"}, {"smiles": "Cn1nc(-c2ccc(C(F)(F)F)cc2)cc1-c1nnc(SCc2c(F)cccc2F)o1", "IC50": 46.2}, {"smiles": "Cn1nc(-c2ccc(C(F)(F)F)cc2)cc1-c1nnc(SCc2ccc(C(F)(F)F)cc2)o1", "IC50": 27.1}, {"smiles": "Cn1nc(-c2nnc(S)o2)cc1-c1ccc(C(F)(F)F)cc1", "IC50": "> 100"}, {"smiles": "Cn1nc(-c2nnc(SCCOc3ccccc3F)o2)cc1-c1ccc(C(F)(F)F)cc1", "IC50": 23.1}, {"smiles": "Cn1nc(-c2ccc(C(F)(F)F)cc2)cc1-c1nnc(SCc2cccc(Cl)c2Cl)o1", "IC50": 60.2}, {"smiles": "Cn1nc(-c2nnc(SCc3cccc(Cl)c3Cl)o2)cc1-c1ccc(C(F)(F)F)cc1", "IC50": 32.2}, {"smiles": "Cn1nc(-c2nnc(SCc3c(F)cccc3F)o2)cc1-c1ccc(C(F)(F)F)cc1", "IC50": 26.2}, {"smiles": "Cn1nc(-c2nnc(SCc3ccc(Cl)c(Cl)c3)o2)cc1-c1ccc(C(F)(F)F)cc1", "IC50": 27.2}, {"smiles": "Cn1nc(-c2ccc(C(F)(F)F)cc2)cc1-c1nnc(SCCOc2ccccc2F)o1", "IC50": 33.3}, {"smiles": "Cn1nc(-c2nnc(SCc3ccc(C(F)(F)F)cc3)o2)cc1-c1ccc(C(F)(F)F)cc1", "IC50": 15.5}, {"smiles": "Cn1nc(-c2nnc(SCc3ccc(Cl)cc3F)o2)cc1-c1ccc(C(F)(F)F)cc1", "IC50": 18.2}, {"smiles": "Cn1nc(-c2nnc(SCCc3ccc(F)cc3)o2)cc1-c1ccc(C(F)(F)F)cc1", "IC50": 25.2}]}, {"tested_on": "MCF7", "assay": "Cytotoxicity against human MCF7 cells at 1 to 50 uM by MTT assay", "assay_type": "functional, cell-based", "conditions": "TDE = time-dependent effect", "summary_of_the_method": "as §1", "values": [{"smiles": "Cn1nc(-c2nnc(SCCOc3ccccc3F)o2)cc1-c1ccc(C(F)(F)F)cc1", "Activity": "tde"}, {"smiles": "Cn1nc(-c2nnc(SCc3c(F)cccc3F)o2)cc1-c1ccc(C(F)(F)F)cc1", "Activity": "tde"}, {"smiles": "Cn1nc(-c2nnc(SCc3ccc(C(F)(F)F)cc3)o2)cc1-c1ccc(C(F)(F)F)cc1", "Activity": "tde"}, {"smiles": "Cn1nc(-c2nnc(SCc3ccc(Cl)cc3F)o2)cc1-c1ccc(C(F)(F)F)cc1", "Activity": "tde"}, {"smiles": "Cn1nc(-c2nnc(SCCc3ccc(F)cc3)o2)cc1-c1ccc(C(F)(F)F)cc1", "Activity": "tde"}]}, {"tested_on": "MCF7", "assay": "Ratio of IC50 for human MCF7 cells after 24 hrs to IC50 for human MCF7 cells after 48 hrs by MTT assay", "assay_type": "functional", "conditions": "not given", "summary_of_the_method": "as §2", "values": [{"smiles": "Cn1nc(-c2nnc(SCc3ccc(C(F)(F)F)cc3)o2)cc1-c1ccc(C(F)(F)F)cc1", "Ratio IC50": 1.75}]}, {"tested_on": "A549", "assay": "Cytotoxicity against human A549 cells after 24 hrs by MTT assay", "assay_type": "functional, cell-based", "conditions": "A549, 24 h", "summary_of_the_method": "as §4", "units": {"IC50": "µM"}, "values": [{"smiles": "Cn1nc(-c2ccc(C(F)(F)F)cc2)cc1-c1nnc(SCCc2ccc(F)cc2)o1", "IC50": 84.2}, {"smiles": "Cn1nc(-c2ccc(C(F)(F)F)cc2)cc1-c1nnc(SCc2c(F)cccc2F)o1", "IC50": 72.2}, {"smiles": "COc1cccc2c1C(=O)c1c(O)c3c(c(O)c1C2=O)C[C@@](O)(C(=O)CO)C[C@@H]3O[C@H]1C[C@H](N)[C@H](O)[C@H](C)O1", "note": "[DOXORUBICIN]", "IC50": 3.28}, {"smiles": "Cn1nc(-c2ccc(C(F)(F)F)cc2)cc1-c1nnc(SCc2ccc(C(F)(F)F)cc2)o1", "IC50": 39.8}, {"smiles": "Cn1nc(-c2nnc(SCCOc3ccccc3F)o2)cc1-c1ccc(C(F)(F)F)cc1", "IC50": 48.1}, {"smiles": "Cn1nc(-c2ccc(C(F)(F)F)cc2)cc1-c1nnc(SCc2cccc(Cl)c2Cl)o1", "IC50": 84.2}, {"smiles": "Cn1nc(-c2nnc(SCc3cccc(Cl)c3Cl)o2)cc1-c1ccc(C(F)(F)F)cc1", "IC50": 54.3}, {"smiles": "Cn1nc(-c2nnc(SCc3c(F)cccc3F)o2)cc1-c1ccc(C(F)(F)F)cc1", "IC50": 38}, {"smiles": "Cn1nc(-c2nnc(SCc3ccc(Cl)c(Cl)c3)o2)cc1-c1ccc(C(F)(F)F)cc1", "IC50": 44.2}, {"smiles": "Cn1nc(-c2ccc(C(F)(F)F)cc2)cc1-c1nnc(SCCOc2ccccc2F)o1", "IC50": 68.1}, {"smiles": "Cn1nc(-c2nnc(SCc3ccc(C(F)(F)F)cc3)o2)cc1-c1ccc(C(F)(F)F)cc1", "IC50": 29.2}, {"smiles": "Cn1nc(-c2nnc(SCc3ccc(Cl)cc3F)o2)cc1-c1ccc(C(F)(F)F)cc1", "IC50": 48.2}, {"smiles": "Cn1nc(-c2nnc(SCCc3ccc(F)cc3)o2)cc1-c1ccc(C(F)(F)F)cc1", "IC50": 39}]}]}
